ChEMBL document CHEMBL1121537, “Anticoccidial derivatives of 6-azauracil. 3. Synthesis, high activity, and short plasma half-life of 1-phenyl-6-azauracils containing sulfonamide substituents” (J Med Chem, 1980)

Assays:
Eimeria tenella [1] = test: Minimum effective concentration required to prevent formation of detectable lesions in Eimeria tenella infected leghorn cockerels.; type: functional; conditions: read-out: MEC
Outline: (§1)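 Leghorn cockerels infected with Eimeria tenella, screened by a modified version of a published screening method. The minimum effective concentration, in ppm, is the lowest level that prevents detectable lesions.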

[2] = Half life in plasma of older birds; type: ADME, organism-based, Gallus gallus; conditions: chicken
Outline: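 Plasma half-life in older birds, about 9-10 weeks old, determined by a previously described method.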

Gallus gallus [3] = test: Plasma level measured 3h after oral administration of 4-5 mg/kg body weight in older birds; type: functional, organism-based
Outline: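 Older birds, about 9-10 weeks old, given 4-5 mg/kg body weight orally; drug level in plasma measured 3 h after dosing, in mcg/mL.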

[4] = Half life in plasma of young cockerels; type: ADME, organism-based, Gallus gallus; conditions: male, chicken
Outline: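 Plasma half-life in young cockerels, about 10 days old, determined by a previously described method.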

Gallus gallus [5] = test: Plasma level measured 3h after oral administration of 4-5 mg/kg body weight in young cockerels; type: functional, organism-based
Outline: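 Young cockerels, about 10 days old, given 4-5 mg/kg body weight orally; drug level in plasma measured 3 h after dosing, in mcg/mL.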

Eimeria acervulina = test: The compound was evaluated for the variations in the vulnerability to Eimeria acervulina; type: functional; conditions: read-out: MEC
Eimeria tenella [6] = test: The compound was evaluated for the variations in the vulnerability to Eimeria tenella; type: functional; conditions: read-out: MEC
Eimeria brunetti = test: The compound was evaluated for the variations in the vulnerability to Eimeria brunetti; type: functional; conditions: read-out: MEC
Eimeria necatrix = test: The compound was evaluated for the variations in the vulnerability to Eimeria necatrix; type: functional; conditions: read-out: MEC
Gallus gallus [7] = species on record: Gallus gallus; test: Minimum effective concentration required to prevent formation of detectable lesions in Eimeria tenella infected leghorn cockerels; Value ranges from 60-120; type: functional; outline: as §1
Gallus gallus [8] = species on record: Gallus gallus; test: Minimum effective concentration required to prevent formation of detectable lesions in Eimeria tenella infected leghorn cockerels; type: functional; outline: as §1

Structure (SMILES) | minimal effective concentration (Eimeria tenella [1]) | other results
Cc1cc(Cl)cc(-n2ncc(=O)[nH]c2=O)c1 | 15 µg/mL | half-life [2]: 1200 min; Plasma level (Gallus gallus [3]): 21.7 µg/mL
NS(=O)(=O)c1ccc(NS(=O)(=O)c2ccc(-n3ncc(=O)[nH]c3=O)cc2)cc1 | 500 µg/mL | 
Cc1cc(-n2ncc(=O)[nH]c2=O)ccc1S(=O)(=O)N1CCN(C=O)CC1 | 500 µg/mL | 
O=c1cnn(-c2ccc(S(=O)(=O)N3CCCC3)c(Cl)c2)c(=O)[nH]1 | 250 µg/mL | 
NS(=O)(=O)c1ccc(-n2ncc(=O)[nH]c2=O)cc1Cl | > 120 µg/mL | 
CCCCN(CC#N)S(=O)(=O)c1ccc(-n2ncc(=O)[nH]c2=O)cc1Cl | > 120 µg/mL | 
CCN(C)S(=O)(=O)c1ccc(-n2ncc(=O)[nH]c2=O)cc1Cl | 120 µg/mL | 
CC(C)(C)CC(C)(C)NS(=O)(=O)c1ccc(-n2ncc(=O)[nH]c2=O)cc1 | > 120 µg/mL | 
O=c1cnn(-c2ccc(S(=O)(=O)N3CCOCC3)c(Cl)c2)c(=O)[nH]1 | 30 µg/mL | half-life [4]: 126 min; Plasma level (Gallus gallus [5]): 1.9 µg/mL; minimal effective concentration (Eimeria acervulina): 120 µg/mL; minimal effective concentration (Eimeria tenella [6]): 30 µg/mL
O=c1cnn(-c2ccc(S(=O)(=O)NCc3ccccc3Cl)c(Cl)c2)c(=O)[nH]1 | > 250 µg/mL | 
CCCN(CCC)S(=O)(=O)c1ccc(-n2ncc(=O)[nH]c2=O)cc1Cl | > 250 µg/mL | 
O=c1cnn(-c2ccc(S(=O)(=O)N3CCOCC3)cc2)c(=O)[nH]1 | > 250 µg/mL | 
CCCN(C)S(=O)(=O)c1ccc(-n2ncc(=O)[nH]c2=O)cc1Cl | 250 µg/mL | 
Cc1cc(-n2ncc(=O)[nH]c2=O)cc(C)c1S(=O)(=O)N1CCOCC1 | 15 µg/mL | half-life [4]: 90 min; Plasma level (Gallus gallus [5]): 0.95 µg/mL; minimal effective concentration (Eimeria brunetti): 30 µg/mL; minimal effective concentration (Eimeria acervulina): 50 µg/mL; minimal effective concentration (Eimeria tenella [6]): 15 µg/mL; minimal effective concentration (Eimeria necatrix): 15 µg/mL
Cc1cc(-n2ncc(=O)[nH]c2=O)cc(C)c1S(=O)(=O)N(C)Cc1ccccc1 | 60 µg/mL | 
O=C1CCN(S(=O)(=O)c2ccc(-n3ncc(=O)[nH]c3=O)cc2Cl)CC1 | > 250 µg/mL | 

Structure (SMILES) | minimal effective concentration (Eimeria tenella [1]) | other results
CN(c1ccccc1)S(=O)(=O)c1ccc(-n2ncc(=O)[nH]c2=O)cc1Cl | > 250 µg/mL | 
CN(Cc1ccccc1)S(=O)(=O)c1ccc(-n2ncc(=O)[nH]c2=O)cc1Cl |  | MEC (Gallus gallus [7]): 60 p.p.m.
COc1ccc(NS(=O)(=O)c2c(C)cc(-n3ncc(=O)[nH]c3=O)cc2C)cc1 | > 250 µg/mL | 
Cc1cc(-n2ncc(=O)[nH]c2=O)cc(C)c1S(=O)(=O)N(C)C | 60 µg/mL | 
O=c1cnn(-c2ccc(S(=O)(=O)N3CCCCC3)cc2)c(=O)[nH]1 | 250 µg/mL | 
C=CCN(CC=C)S(=O)(=O)c1ccc(-n2ncc(=O)[nH]c2=O)cc1Cl | 250 µg/mL | 
O=c1cnn(-c2ccc(S(=O)(=O)N(Cc3ccccc3)Cc3ccccc3)c(Cl)c2)c(=O)[nH]1 | > 250 µg/mL | 
CN(C1CCCC1)S(=O)(=O)c1ccc(-n2ncc(=O)[nH]c2=O)cc1Cl | > 120 µg/mL | 
O=c1cnn(-c2ccc(S(=O)(=O)NC3CCCCCCC3)c(Cl)c2)c(=O)[nH]1 | > 250 µg/mL | 
O=c1cnn(-c2ccc(S(=O)(=O)Nc3c(F)c(F)c(F)c(F)c3F)c(Cl)c2)c(=O)[nH]1 | > 60 µg/mL | 
Cc1cc(Cl)cc(NS(=O)(=O)c2ccc(-n3ncc(=O)[nH]c3=O)cc2Cl)c1 | > 250 µg/mL | 
O=c1cnn(-c2cc(Cl)c(Cl)c(Cl)c2)c(=O)[nH]1 | 4 µg/mL | 
CCN(CC)S(=O)(=O)c1c(C)cc(-n2ncc(=O)[nH]c2=O)cc1Cl | 250 µg/mL | 
Cc1cccc(-n2ncc(=O)[nH]c2=O)c1 |  | MEC (Gallus gallus [8]): >120 p.p.m.
C=CCN(C)S(=O)(=O)c1ccc(-n2ncc(=O)[nH]c2=O)cc1Cl | 60 µg/mL | 
O=c1cnn(-c2ccc(S(=O)(=O)NC3CCCCC3)c(Cl)c2)c(=O)[nH]1 | > 500 µg/mL | 
